# Assay results taken from ChEMBL document CHEMBL4513216, “Probing the Open Global Health Chemical Diversity Library for Multistage-Active Starting Points for Next-Generation Antimalarials” (ACS Infect Dis, 2020).
# Assay: Toxicity liver stage against HepG2, at 10uM
# Type: cell-based
# Design: test concentration 10 uM, cell line HepG2-A16-CD81EGFP
# Conditions: human, HepG2-A16-CD81EGFP cells; read-out: INHIBITION
# In short: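 Uninfected HepG2-A16-CD81EGFP cells, 3 × 10^3 per well, 1536-well, plated on prespotted compound at 10 μM final, parasite-free screening media added to match infected plates; puromycin 10 μM positive, DMSO 0.5% negative; run in parallel with 48 h PbLuc assay at 37 °C, 5% CO2; viability by CellTiter-Glo luminescence, normalized to controls.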
row,SMILES,cytotoxicity at 10 µM [%]
1,O=C(NC[C@H]1C[C@@H]2CCN1C[C@@H]2CN1CCCC1)c1ccco1,-3.84
2,Clc1ccc(-c2nnc([C@H]3CCN(C4CCCCC4)C3)o2)cc1,-120
3,CC1(C)[C@H](Cc2cc(CN3CCOCC3)on2)C[C@@H]1NC(=O)C1CCC1,-6.67
4,CC(C)(C)NC(=O)C[C@@H]1CCNC[C@@H]1Cc1cc(C(C)(C)C)on1,4.37
5,O=C(Nc1ccc(Br)cc1F)c1ccc(N2CCCCC2)nn1,1.16
6,O=C(NCC1(O)CCOc2ccccc21)Nc1ccc2c(c1)OCO2 (stereo unspecified),-5.12
7,O=C([C@H]1COC[C@H]2CN(C3CCOCC3)C[C@H]21)N1CCCCO1,5.22
8,CC(=O)Nc1sc2c(c1C(=O)O)CCc1ccccc1-2,0.513
9,COCc1n[nH]/c(=N\C(=O)c2c3c(nc4onc(C)c24)CCC3)s1,-4.41
10,CC(C(=O)Nc1ccccn1)n1ccc(C(F)(F)F)n1 (stereo unspecified),2.74
11,CCn1nc(C)c2nnn(CC(=O)Nc3ccc(C)c(C)c3)c(=O)c21,5.75
12,CCc1c(O)nc2nc(N3CCOCC3)nn2c1C,10.8
13,CCn1c(Nc2ccccc2OC)nc2c(C)nn(C)c2c1=O,15.8
14,CCCC(=O)N1CCC(Nc2nc(O)cc(-c3ccsc3)n2)CC1,5.46
15,Cc1cn([C@H]2CCNC[C@]2(C)O)c(=O)[nH]c1=O,-6.22
16,Cc1cc(-c2ccc(=O)n(CCNC(=O)C3CCC3)n2)c(C)o1,-2.32
17,Cc1cc(C)n(CCNCc2cc(-c3ccc(F)cc3)c[nH]c2=O)n1,-5.24
18,CO[C@@H]1CCC[C@@H](NC(=O)C(C)(C)c2cccc(F)c2)[C@H]1O,-1.09
19,CN(CCc1ccccc1)Cc1cnc(C2(C)CCCCO2)nc1 (stereo unspecified),1.99
20,CNc1ncccc1CN1CCC1c1cc(N)nc(C)n1 (stereo unspecified),15.9
21,CCNC(=O)C1(Cc2cc(-c3ccccc3)no2)CCCN(C)C1 (stereo unspecified),5.31
22,CC(C)c1cn(CC(=O)NC2CC(=O)N(CCc3ccccc3)C2)nn1 (stereo unspecified),-15.1
23,CNC(=O)c1ccc(-c2ccc(CNC(=O)COC)cc2)nc1C,-5.52

row,SMILES,cytotoxicity at 10 µM [%]
1,Cc1ccnc(C2CCN(c3ccnc(C)n3)C2)n1 (stereo unspecified),-0.485
2,Cn1ccnc1CN1CCCC(CCCc2ccccn2)(C(N)=O)C1 (stereo unspecified),2.83
3,Cc1nccc(N2CCCC2CCNS(C)(=O)=O)n1 (stereo unspecified),0.146
4,Cc1nc(C2CCCN2C(=O)Cc2cccc(F)c2)nc(O)c1C (stereo unspecified),-26.9
5,CCc1ncc(CN2CCN(CCOC)CC2)cn1,-21.7
6,Cc1ccccc1S(=O)(=O)N1CCC(c2[nH]ncc2C)C1 (stereo unspecified),-21.1
7,Cc1cc(-c2cnc(N3CCC(O)CC3)nc2-c2cccnc2C)on1,-25.2
8,Cc1cc2c(=O)n3c(nc2s1)CCN(C(=O)c1ccnn1C(C)C)CC3,-6.46
9,COCCN(C(=O)c1cnccn1)c1nc2c(s1)CCc1c-2cnn1C,-24.3
10,CC(OCC1CC1)C(=O)NCc1cccc(CN2CCCC2=O)c1 (stereo unspecified),3.05
11,O=C(C1CCOc2ccccc21)N1CCOc2cccc(F)c21 (stereo unspecified),4.52
12,Cc1ncc(CNC(=O)NCc2c(F)cccc2OC(F)F)s1,-4.27
13,O=C(CCn1cncn1)NCCOc1cccc(Cl)c1,1.58
14,O=C(CNC1(CCO)CCOCC1)Nc1ccc(F)cc1F,-41.6
15,Cc1ccccc1Cc1nc(CSc2nnc(N)n2C)no1,5.26
16,Cc1ccn(CC(=O)NCCCOc2ccccc2F)c(=O)c1,-5.79
17,O=C(CCc1nc(-c2cccnc2)no1)NCC1CCN(C2CC2)C1 (stereo unspecified),0.113
18,CCn1ccnc1CN1CCN(c2ncnc3ccsc23)CC1C (stereo unspecified),3.04
19,Cc1c(C(=O)OCC2CC(=O)N(c3ccccc3)C2)cnn1C(C)C (stereo unspecified),-3.52
20,N#Cc1ccnc(N2CCN(CC(O)c3ccc(F)cc3)CC2)c1 (stereo unspecified),2.99
21,Cc1csc(N2CCN(C(=O)c3cc(Cl)c[nH]3)CC2)n1,-2.82
22,Cc1cc(F)ccc1CCNC(=O)NCC(C)N1CCOCC1 (stereo unspecified),-1.35
23,O=C(NCc1ccccn1)NCC(O)c1ccccc1C(F)(F)F (stereo unspecified),-0.36

row,SMILES,cytotoxicity at 10 µM [%]
1,CCCN(CCC)Cc1nnsc1Cl,10.3
2,Cc1ccc(CN(C(=O)NCC(c2cccs2)N(C)C)C2CC2)o1 (stereo unspecified),-4.24
3,CCC(NCc1ccccn1)c1ccccc1OCC(=O)NC (stereo unspecified),11.3
4,Cn1cnnc1CCNC(=O)c1cnn(Cc2ccccc2)c1,-0.722
5,CCN(CC)S(=O)(=O)CCNc1ncnc2cc(F)c(F)cc12,25.9
6,COc1c(CNCCC(=O)Nc2cccc(C)n2)c(C)nn1C,12.6
7,CC(C)c1nc(C2CCCN2CCc2ccccn2)no1 (stereo unspecified),3.38
8,CCNC(=O)N1CCc2ccc(NC(=O)NCC3CC3)cc21,3.53
9,Cc1cc(S(=O)(=O)N2CCCc3cc(F)cc(F)c32)sc1C(=O)O,21.8
10,O=C(c1ccc[nH]1)N1CCn2cc(Cn3cncn3)nc2C1,-2.65
11,CN1CCN(CC2CC2)C(=O)c2cnc(N3CCCC3)nc21,5.08
12,NC(=O)c1nc(CN2CCOC(C(F)(F)F)C2)no1 (stereo unspecified),-3.39
13,CC(NC(=O)CCCn1cnc2ccccc2c1=O)c1ncn[nH]1 (stereo unspecified),-4.31
14,CCn1c(CN(C)C)nnc1C1CCN(Cc2ccc(C)s2)CC1,7.01
15,Cc1nnsc1CNC(=O)CSCc1ccccc1Cl,-2.85
16,COC(=O)[C@@H](NC(=O)c1coc(COc2cccc(F)c2)n1)C(C)C,-142
17,O=C(NCCCNc1cccnc1)c1ccc2nccn2c1,-42.4
18,COCCCN(C(=O)c1ccc(-n2ccnc2)cc1)C1CCN(C)CC1,-15.8
19,Cc1ccc(NC(=O)[C@H]2C[C@H](C(=O)O)CN(CC(C)C)C2)cn1,9.9
20,Cc1cc(=O)[nH]c(SC(C)C(=O)N2CCC(c3ncc[nH]3)CC2)n1 (stereo unspecified),-16.2
21,Nc1ccc(C(=O)N2CCCC(c3nccn3Cc3cscn3)C2)cn1 (stereo unspecified),-4.92
22,Cn1nc(C(C)(C)C)cc1NC(=O)Cn1ccnc1,1.5
23,COc1ccc(/C=C/CN2CCN(c3ncccc3C(N)=O)CC2)cc1,-8.88

row,SMILES,cytotoxicity at 10 µM [%]
1,Cc1n[nH]c(C)c1CN(C)C(C(=O)O)c1ccc2c(c1)OCO2 (stereo unspecified),6.86
2,Cc1cc(N2Cc3cnc(CC(C)C)nc3C2)nc(N)n1,-5.64
3,Cc1csc(CCNC(=O)C2CCCN(C3CCOCC3)C2)n1 (stereo unspecified),3.01
4,CCc1cnc(N2CCOC(CCOC)C2)nc1 (stereo unspecified),-3.88
5,CCc1ncc(C(=O)N2CCC(O)(CN3CCOCC3)C(C)(C)C2)cn1 (stereo unspecified),-4.6
6,COCc1nc(CN2CCN(c3ccc(OC)cc3)C(=O)C2C)no1 (stereo unspecified),3.35
7,CCc1c(C(=O)N2CC[C@H](N3CCOCC3)[C@H](CCCO)C2)csc1C,-141
8,COCCCN(C)[C@@H]1c2ccccc2C2(CCNCC2)[C@H]1O,1.73
9,Cc1ccc(CN2CCN(c3ccc(F)cn3)CC2=O)cc1C,-4.4
10,Cc1nn(C)c2ncnc(N3CCCC(C)(O)C3)c12 (stereo unspecified),0.541
11,CC(C)N(Cc1nccn1C)C(=O)c1cc(Cl)c[nH]c1=O,-0.723
12,CCn1ncnc1C(C)NC(=O)C1CCN(C(=O)COC)CC1 (stereo unspecified),2.82
13,Cc1nc(N2CCN(C)CC2)ncc1C(=O)N1CC(C)(C)C(C)(O)C1 (stereo unspecified),18.5
14,Cc1cc(C)n(CC2CCCN2C(=O)c2cccc3c2OCCO3)n1 (stereo unspecified),-11.8
15,COc1c(CNC2CCc3ccccc32)c(C(C)C)nn1C (stereo unspecified),0.441
16,COc1c(CNCCNC(=O)c2ccc(C)c(F)c2)c(C)nn1C,-3.33
17,CCOC1CCCN(C(=O)c2nn(-c3ccccc3F)cc2O)C1 (stereo unspecified),-4.62
18,CC(C)n1ncc2cc(NC(=O)N3CCSCC3)cnc21,-5.07
19,Cc1nnc2n1CCN(C(C(=O)N1CCCCC1)c1ccccc1)C2 (stereo unspecified),-5.83
20,Cc1ccsc1CNC(=O)N1CCC(Cc2cnn(C)c2)C1 (stereo unspecified),-6.6
21,CCNc1cc2c(nn1)CCN(C(=O)C1CCc3ccccc31)C2 (stereo unspecified),0.169
22,COc1ccccc1C(C)NC(=O)N1CCC(n2cncn2)CC1 (stereo unspecified),2.85
23,CCOc1ccc(C(=O)N2CCCS2(=O)=O)cc1OC,-7.42

row,SMILES,cytotoxicity at 10 µM [%]
1,CN(C)CC1CN(Cc2coc(-c3cccc(F)c3)n2)CCO1 (stereo unspecified),-17.2
2,CN(C)CC1CN(Cc2cccc(C(=O)N(C)C)c2)CCO1 (stereo unspecified),-0.729
3,Cc1noc(C)c1CN(C)C(=O)c1ccc(NC2CC2)nc1,-4.94
4,Cn1nccc1C1CCN(Cc2csc(-c3ncccn3)n2)CC1,-1.91
5,CC1CCCN(C(=O)c2cccc(CS(C)(=O)=O)c2)C1 (stereo unspecified),-1.42
6,Cc1nn(C)c(N(C)C)c1CNCc1cccc(OCCN(C)C)c1,1.38
7,CCn1ccnc1CN1CCN(C(C)C(=O)NC2CCCCC2)CC1 (stereo unspecified),-2.17
8,Cc1noc(C)c1CN1CCN(Cc2nccn2C)C(C)C1 (stereo unspecified),-5.38
9,CNS(=O)(=O)CCCN1CCCC1c1noc(C2CC2)n1 (stereo unspecified),-16.5
10,CC(C)CN1CCN(C(=O)NCc2cccnc2-n2cccn2)CC1,7.29
11,CCn1ccnc1CN1CCN(c2cc(C)nc(C3CCCN3)c2)CC1 (stereo unspecified),2.19
12,COc1ccc(C2(NCc3c(C)nc4c(C)cccn34)CCCC2)cc1,3.79
13,O=C1COC2(CCN(Cc3cccs3)CC2)CN1c1cccnc1,-125
14,Cc1cccc(CN2CC3C[C@]3(NC(=O)c3cccc(F)c3)C2)n1 (stereo partly specified),-151
15,O=C(c1cnccn1)N1CCN2C[C@H](OCc3ccccc3)C[C@H]2C1,1.44
16,CCOCC1CN(Cc2ccco2)Cc2nccn2C1 (stereo unspecified),-142
17,O=C(c1cnccn1)N1C[C@@H]2C[C@@H](c3nc(C4CC4)cs3)O[C@@H]2C1,-118
18,Oc1cccc(CN2C[C@@H]3CC[C@H]2CN(Cc2cccnc2)C3)c1,-121
19,CN(C)CCCC(=O)N1C[C@@H]2CC[C@H]1CN(Cc1ccccc1)C2,-5.39
